Test results: ChEMBL document CHEMBL4706641, “Novel Carboline Fungal Histone Deacetylase (HDAC) Inhibitors for Combinational Treatment of Azole-Resistant Candidiasis” (J Med Chem, 2021)
In brackets after ≈: the same amount, converted by molar mass. Activity calls are given as the source filed them.

Assays:
Cryptococcus neoformans = assay: Antifungal activity against Cryptococcus neoformans; assay type: functional
Candida albicans [1] = assay: Synergistic antifungal activity against Candida albicans 0304103 incubated for 48 hrs in presence of fluconazole by microdilution assay; assay type: functional
How it was run: (§1)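 Checkerboard broth microdilution per CLSI M27-A3 (modified), clinical Candida isolates. Exponential cells in RPMI 1640 (MOPS-buffered) at 10³ cells/mL; fluconazole 0.25–64 μg/mL crossed with test compound 2–64 μg/mL (final). 48 h at 35 °C; OD630 read with background subtracted. MIC80 = 80% growth inhibition; FICI ≤0.5 synergy, >4 antagonism.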

Candida albicans [2] = assay: Antifungal activity against Candida albicans 0304103 incubated for 48 hrs by microdilution assay; assay type: functional; how it was run: as §1
Candida albicans [3] = assay: Synergistic antifungal activity against Candida albicans 0304103 assessed as potentiation of fluconazole antifungal activity by measuring FICI incubated for 48 hrs in presence of fluconazole by checkerboard microdilution assay; assay type: functional; how it was run: as §1
Candida albicans [4] = assay: Synergistic antifungal activity against azole-resistant Candida albicans assessed as potentiation of ITC antifungal activity by measuring ITC incubated for 48 hrs in presence of fluconazole by checkerboard microdilution assay; assay type: functional
Candida albicans [5] = assay: microbe, parasite or virus in culture; assay type: functional, 0304103
Candida albicans [6] = assay: Synergistic antifungal activity against azole-resistant Candida albicans assessed as potentiation of VRC antifungal activity by measuring VRC incubated for 48 hrs in presence of fluconazole by checkerboard microdilution assay; assay type: functional
Candida albicans [7] = assay: Antifungal activity against Candida albicans 0304103 infected in ICR mouse model of candidiasis assessed as reduction in kidney fungal burden at 1 mg/kg, ip dosed 24 hrs post infection and measured after 5 days; assay type: functional, organism-based; conditions: time 5.0 day
Candida albicans [8] = assay: Antifungal activity against Candida albicans 9884 incubated for 48 hrs by microdilution assay; assay type: functional; how it was run: as §1
Pichia kudriavzevii [9] = assay: Antifungal activity against Candida krusei 10153 incubated for 48 hrs by microdilution assay; assay type: functional; how it was run: as §1
Candida albicans [10] = assay: (§2) Antifungal activity against Candida albicans 0304103 infected in ICR mouse model of candidiasis assessed as reduction in morphological changes of budded-to-hyphal transition at 1 mg/kg, ip dosed 24 hrs post infection and measured after 5 days by H and E staining based microscopical analysis; assay type: functional, organism-based; conditions: time 5.0 day
Candida albicans [11] = assay: Antifungal activity against Candida albicans 4108 incubated for 48 hrs by microdilution assay; assay type: functional; how it was run: as §1
Candida albicans [12] = assay: Induction of morphological changes in Candida albicans assessed as reduction in morphological conversion from yeast to hypha forms at 32 ug/ml incubated for 3 hrs by inverse fluorescence microscopy; assay type: functional, organism-based; conditions: dose 32.0 µg/ml
How it was run: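 Exponential-phase C. albicans were suspended in Spider medium ([…], 2% NaHCO₃, […]) at 2 × 10⁶ cells/mL. Drugs were added alone or combined, with DMSO as control. After 3 h at 37 °C, cells were imaged by inverted fluorescence microscopy. Three independent experiments were run.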

Candida albicans [13] = assay: Antifungal activity against Candida albicans 0304103 at 64 ug/ml incubated for 48 hrs by microdilution assay; assay type: functional, organism-based; conditions: dose 64.0 µg/ml
How it was run: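 Checkerboard microdilution adapted from CLSI M27-A3. Exponential-phase cells resuspended at 10³ cells/mL in RPMI 1640 buffered with 0.165 M MOPS. Final concentrations were fluconazole 0.25–64 μg/mL and test compound 2–64 μg/mL. Plates were held 48 h at 35 °C and read at OD630 with background subtracted. MIC80 was used, and the FICI cut-offs were synergy ≤0.5 and antagonism >4.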

Candida albicans [14] = assay: as §2, with “fungal invasion by measuring clusters” for “morphological changes”, “fungal infiltration in renal pelvis” for “budded-to-hyphal transition”; assay type: functional, organism-based; conditions: time 5.0 day
Candida albicans [15] = assay: Antifungal activity against Candida albicans 9172 incubated for 48 hrs by microdilution assay; assay type: functional; how it was run: as §1
Candida albicans [16] = assay: Inhibition of biofilm formation in Candida albicans 0304103 at 2 to 32 ug/ml incubated for 24 hrs by XTT reduction assay; assay type: functional, organism-based; conditions: dose 2-32 µg/ml
How it was run: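 C. albicans 0304103 at 1.0 × 10⁶ CFU/mL in RPMI 1640 was allowed to adhere for 90 min at 37 °C, then washed with PBS. Fresh medium was added with fluconazole 2–32 μg/mL and/or test compound 0.12–64 μg/mL, followed by 24 h at 37 °C. Biofilm was measured semiquantitatively by XTT reduction at OD490. Three independent experiments were run.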

Candida albicans [17] = assay: Antifungal activity against Candida albicans 10061 incubated for 48 hrs by microdilution assay; assay type: functional; how it was run: as §1
Candida albicans [18] = assay: Effect on CDR2 mRNA expression in Candida albicans 0304103 at 32 ug/ml incubated for 24 hrs by RT-PCR analysis; assay type: functional; conditions: dose 32.0 µg/ml
How it was run: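 C. albicans 0304103 was started at 1 × 10⁶ cells/mL and treated with DMSO control, fluconazole 32 μg/mL, test compound 32 μg/mL, or both. Cultures were held in YEPD at 35 °C for 24 h, then total RNA was extracted and reverse-transcribed. Real-time PCR ran 40 cycles. Fold change was calculated by 2^−ΔΔCt against ACT1.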

Candida albicans [19] = assay: Synergistic antifungal activity against Candida albicans 4108 assessed as fluconazole MIC incubated for 48 hrs in presence of fluconazole by microdilution assay (reference value: fluconazole alone MIC = >[…] ug/ml); assay type: functional
Candida albicans [20] = assay: Synergistic antifungal activity against Candida albicans 9172 incubated for 48 hrs in presence of fluconazole by microdilution assay; assay type: functional; how it was run: as §1
Candida albicans [21] = assay: Synergistic antifungal activity against Candida albicans 10061 incubated for 48 hrs in presence of fluconazole by microdilution assay; assay type: functional; how it was run: as §1
Candida albicans [22] = assay: Synergistic antifungal activity against Candida albicans 9884 assessed as fluconazole MIC incubated for 48 hrs in presence of fluconazole by microdilution assay (reference value: fluconazole alone MIC = >[…] ug/ml); assay type: functional
Candida albicans [23] = assay: Synergistic antifungal activity against Candida albicans 4108 incubated for 48 hrs in presence of fluconazole by microdilution assay; assay type: functional; how it was run: as §1
Pichia kudriavzevii [24] = assay: Synergistic antifungal activity against Candida krusei 10153 incubated for 48 hrs in presence of fluconazole by microdilution assay; assay type: functional; how it was run: as §1
Candida albicans [25] = assay: Synergistic antifungal activity against Candida albicans 10061 assessed as fluconazole MIC incubated for 48 hrs in presence of fluconazole by microdilution assay (reference value: fluconazole alone MIC = >[…] ug/ml); assay type: functional
Candida albicans [26] = assay: Synergistic antifungal activity against Candida albicans 9884 incubated for 48 hrs in presence of fluconazole by microdilution assay; assay type: functional; how it was run: as §1
Candida albicans [27] = assay: Synergistic antifungal activity against Candida albicans 9172 assessed as fluconazole MIC incubated for 48 hrs in presence of fluconazole by microdilution assay (reference value: fluconazole alone MIC = >[…] ug/ml); assay type: functional
Pichia kudriavzevii [28] = assay: Synergistic antifungal activity against Candida krusei 10153 assessed as fluconazole MIC incubated for 48 hrs in presence of fluconazole by microdilution assay (reference value: fluconazole alone MIC = […] ug/ml); assay type: functional
[29] = Candida albicans, 0304103, read-out: MIC80
[30] = Candida albicans, 0304103, time 48 hrs, read-out: MIC80

| Structure (SMILES) | MIC80 (Candida albicans [1]) | MIC80 (Candida albicans [2]; [29]) | fractional inhibitory concentration index (FICI) (Candida albicans [3]) | fractional inhibitory concentration index (FICI) (Candida albicans [4]) | MIC80 (Candida albicans [5]; [30]) | fractional inhibitory concentration index (FICI) (Candida albicans [6]) | other results |
| --- | --- | --- | --- | --- | --- | --- | --- |
| Clc1ccc(OCCCn2c3c(c4cc(Cl)ccc42)CCNC3)cc1.O=C(O)C(F)(F)F |  |  |  |  |  |  | MIC80 (Cryptococcus neoformans): 0.25 µg/mL |
| O=C(Cc1ccc(OCCCn2c3c(c4c(Cl)cccc42)CCNC3)cc1)NO | 2 µg/mL | > 64 µg/mL | 0.039 | 0.035 | 0.5 µg/mL (≈ 1.21 µM) | 0.035 |  |
| O=C(Cc1ccc(OCCCn2c3c(c4ccc(Br)cc42)CCNC3)cc1)NO | 2 µg/mL | > 64 µg/mL | 0.039 | 0.035 | 0.5 µg/mL (≈ 1.09 µM) | 0.035 |  |
| O=C(Cc1ccc(OCCCn2c3c(c4c(Br)cccc42)CCNC3)cc1)NO | 4 µg/mL | > 64 µg/mL | 0.066 | 0.035 | 0.25 µg/mL (≈ 0.545 µM) | 0.035 |  |
| O=C(Cc1ccc(OCCCn2c3c(c4ccccc42)CCNC3)cc1)NO | 4 µg/mL | > 64 µg/mL | 0.07 | 0.035 | 0.5 µg/mL (≈ 1.32 µM) | 0.035 |  |
| COc1cccc2c3c(n(CCCOc4ccc(CC(=O)NO)cc4)c12)CNCC3 | 2 µg/mL | > 64 µg/mL | 0.047 | 0.035 | 1 µg/mL (≈ 2.44 µM) | 0.035 |  |
| OC(Cn1cncn1)(Cn1cncn1)c1ccc(F)cc1F [FLUCONAZOLE] |  | > 64 µg/mL |  |  |  |  | Activity (Candida albicans [7]): inactive; MIC80 (Candida albicans [8]): > 64 µg/mL; MIC80 (Pichia kudriavzevii [9]): 64 µg/mL (≈ 209 µM); Activity (Candida albicans [10]): inactive; MIC80 (Candida albicans [11]): > 64 µg/mL; Activity (Candida albicans [12]): inactive; Activity (Candida albicans [13]): inactive; Activity (Candida albicans [14]): inactive; MIC80 (Candida albicans [15]): > 64 µg/mL; inhibition (Candida albicans [16]): inactive; MIC80 (Candida albicans [17]): > 64 µg/mL; Activity (Candida albicans [18]): inactive |
| CN1CCc2c(c3ccccc3n2Cc2ccc(C(=O)NO)cc2)C1 [TUBASTATIN A] |  |  |  |  |  |  | MIC80 (Candida albicans [19]): 0.5 µg/mL; MIC80 (Candida albicans [8]): > 64 µg/mL; MIC80 (Pichia kudriavzevii [9]): > 64 µg/mL; MIC80 (Candida albicans [11]): > 64 µg/mL; MIC80 (Candida albicans [20]): 16 µg/mL; MIC80 (Candida albicans [21]): 2 µg/mL; MIC80 (Candida albicans [22]): 1 µg/mL; MIC80 (Candida albicans [23]): 8 µg/mL; MIC80 (Candida albicans [15]): > 64 µg/mL; MIC80 (Pichia kudriavzevii [24]): 64 µg/mL; MIC80 (Candida albicans [25]): 0.5 µg/mL; MIC80 (Candida albicans [26]): 4 µg/mL; MIC80 (Candida albicans [17]): > 64 µg/mL; MIC80 (Candida albicans [27]): 0.5 µg/mL; MIC80 (Pichia kudriavzevii [28]): 32 µg/mL |
| O=C(Cc1ccc(OCCCn2c3c(c4ccc(Cl)cc42)CCNC3)cc1)NO | 2 µg/mL | 64 µg/mL (≈ 155 µM) | 0.047 | 0.035 | 1 µg/mL (≈ 2.42 µM) | 0.035 |  |
| O=C(Cc1ccc(OCCCn2c3c(c4cc(F)ccc42)CCNC3)cc1)NO | 2 µg/mL | > 64 µg/mL | 0.062 | 0.035 | 2 µg/mL (≈ 5.03 µM) | 0.035 |  |
| O=C(Cc1ccc(OCCCn2c3c(c4ccc(F)cc42)CCNC3)cc1)NO | 2 µg/mL | > 64 µg/mL | 0.047 | 0.035 | 1 µg/mL (≈ 2.52 µM) | 0.035 |  |
| O=C(CCCCCCC(=O)Nc1ccccc1)NO [VORINOSTAT] |  |  |  |  |  |  | MIC80 (Candida albicans [2]): >64 µg/mL; MIC80 (Candida albicans [5]; 48 h): 0.25 µg/mL (≈ 0.946 µM) |
| O=C(Cc1ccc(OCCCn2c3c(c4cc(Br)ccc42)CCNC3)cc1)NO | 2 µg/mL | 64 µg/mL (≈ 140 µM) | 0.035 | 0.035 | 0.25 µg/mL (≈ 0.545 µM) | 0.035 |  |
| Cc1ccc2c(c1)c1c(n2CCCOc2ccc(CC(=O)NO)cc2)CNCC1 | 4 µg/mL | > 64 µg/mL | 0.078 | 0.035 | 1 µg/mL (≈ 2.54 µM) | 0.035 |  |
| COc1ccc2c(c1)c1c(n2CCCOc2ccc(CC(=O)NO)cc2)CNCC1 | 8 µg/mL | > 64 µg/mL | 0.13 | 0.035 | 0.5 µg/mL (≈ 1.22 µM) | 0.035 |  |
